The text below walks through data of ChEMBL document CHEMBL2331363, “Synthesis of a 2,4,6-trisubstituted 5-cyano-pyrimidine library and evaluation of its immunosuppressive activity in a Mixed Lymphocyte Reaction assay” (Bioorg Med Chem, 2013).

By inhibition is commonly meant the share of the control response that was lost under treatment. The CC50 is the concentration giving 50% cytotoxicity. The low end stands for greater toxicity to the cells, the high end for lower toxicity to the cells. As a reminder, the IC50 is the concentration at which inhibition is half-maximal.

Data set [1] addresses Serine/threonine-protein kinase mTOR (Homo sapiens) (UniProt P42345). The data set can be described thus: Inhibition of mTOR (unknown origin) at 10 uM.
In data set [2] the target is T1, Inhibitor of nuclear factor kappa-B kinase subunit beta (Homo sapiens) (UniProt O14920).
T1 sequence (whole entry): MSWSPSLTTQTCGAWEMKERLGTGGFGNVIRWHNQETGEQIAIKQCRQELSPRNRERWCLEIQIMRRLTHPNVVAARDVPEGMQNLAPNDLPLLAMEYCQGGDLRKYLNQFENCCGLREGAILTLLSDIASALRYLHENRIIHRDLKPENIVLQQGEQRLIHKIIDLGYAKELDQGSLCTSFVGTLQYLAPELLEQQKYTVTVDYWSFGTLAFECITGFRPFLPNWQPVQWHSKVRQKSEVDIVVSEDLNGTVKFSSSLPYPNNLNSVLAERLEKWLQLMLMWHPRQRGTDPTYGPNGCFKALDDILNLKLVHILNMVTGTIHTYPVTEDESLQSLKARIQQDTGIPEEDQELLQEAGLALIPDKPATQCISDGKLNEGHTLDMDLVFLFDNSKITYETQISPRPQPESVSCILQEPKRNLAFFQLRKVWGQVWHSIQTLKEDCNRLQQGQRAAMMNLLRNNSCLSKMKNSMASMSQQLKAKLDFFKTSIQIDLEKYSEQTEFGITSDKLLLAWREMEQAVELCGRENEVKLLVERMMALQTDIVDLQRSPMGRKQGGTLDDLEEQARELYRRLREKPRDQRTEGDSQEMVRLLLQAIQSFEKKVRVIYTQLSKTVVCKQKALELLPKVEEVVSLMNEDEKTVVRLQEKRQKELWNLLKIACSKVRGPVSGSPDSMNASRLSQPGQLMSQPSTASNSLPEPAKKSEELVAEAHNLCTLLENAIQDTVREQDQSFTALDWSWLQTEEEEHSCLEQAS
The data set is described as follows: Binding affinity to IKKbeta (unknown origin) at 10 uM relative to control.

The target of data set [3] is T2, Inhibitor of nuclear factor kappa-B kinase subunit alpha (Homo sapiens) (UniProt O15111).
T2 sequence (whole entry): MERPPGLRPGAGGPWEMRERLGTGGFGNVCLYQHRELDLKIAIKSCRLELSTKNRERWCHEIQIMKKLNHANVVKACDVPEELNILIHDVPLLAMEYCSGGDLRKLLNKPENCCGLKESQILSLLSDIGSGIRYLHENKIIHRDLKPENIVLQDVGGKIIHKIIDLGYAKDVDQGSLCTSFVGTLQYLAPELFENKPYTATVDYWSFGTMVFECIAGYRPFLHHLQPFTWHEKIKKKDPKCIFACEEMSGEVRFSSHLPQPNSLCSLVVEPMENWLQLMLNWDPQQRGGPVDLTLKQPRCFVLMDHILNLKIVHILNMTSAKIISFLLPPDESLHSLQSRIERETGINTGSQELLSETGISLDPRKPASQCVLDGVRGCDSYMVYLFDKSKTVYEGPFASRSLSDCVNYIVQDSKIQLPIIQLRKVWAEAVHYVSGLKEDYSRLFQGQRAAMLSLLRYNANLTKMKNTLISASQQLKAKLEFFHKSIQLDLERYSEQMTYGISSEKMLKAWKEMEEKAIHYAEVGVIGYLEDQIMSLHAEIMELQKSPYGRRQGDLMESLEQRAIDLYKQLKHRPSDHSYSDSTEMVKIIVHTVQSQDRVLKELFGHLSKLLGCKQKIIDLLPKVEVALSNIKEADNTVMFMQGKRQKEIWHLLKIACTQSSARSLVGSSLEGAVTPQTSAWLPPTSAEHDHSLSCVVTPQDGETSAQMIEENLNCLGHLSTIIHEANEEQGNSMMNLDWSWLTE
The data set is described as follows: Binding affinity to IKKalpha (unknown origin) at 10 uM relative to control.

Data set [4] deals with Tyrosine-protein kinase JAK1 (Homo sapiens) (UniProt P23458). The data set is described as follows: Binding affinity to JAK1 (unknown origin) at 10 uM relative to control.
Data set [5] concerns the target Serine/threonine-protein kinase 10 (Homo sapiens) (UniProt O94804). The data set can be described thus: Binding affinity to LOK (unknown origin) at 10 uM relative to control.
Data set [6] has as its target T3, Receptor-interacting serine/threonine-protein kinase 4 (Homo sapiens) (UniProt P57078).
T3 sequence (whole entry): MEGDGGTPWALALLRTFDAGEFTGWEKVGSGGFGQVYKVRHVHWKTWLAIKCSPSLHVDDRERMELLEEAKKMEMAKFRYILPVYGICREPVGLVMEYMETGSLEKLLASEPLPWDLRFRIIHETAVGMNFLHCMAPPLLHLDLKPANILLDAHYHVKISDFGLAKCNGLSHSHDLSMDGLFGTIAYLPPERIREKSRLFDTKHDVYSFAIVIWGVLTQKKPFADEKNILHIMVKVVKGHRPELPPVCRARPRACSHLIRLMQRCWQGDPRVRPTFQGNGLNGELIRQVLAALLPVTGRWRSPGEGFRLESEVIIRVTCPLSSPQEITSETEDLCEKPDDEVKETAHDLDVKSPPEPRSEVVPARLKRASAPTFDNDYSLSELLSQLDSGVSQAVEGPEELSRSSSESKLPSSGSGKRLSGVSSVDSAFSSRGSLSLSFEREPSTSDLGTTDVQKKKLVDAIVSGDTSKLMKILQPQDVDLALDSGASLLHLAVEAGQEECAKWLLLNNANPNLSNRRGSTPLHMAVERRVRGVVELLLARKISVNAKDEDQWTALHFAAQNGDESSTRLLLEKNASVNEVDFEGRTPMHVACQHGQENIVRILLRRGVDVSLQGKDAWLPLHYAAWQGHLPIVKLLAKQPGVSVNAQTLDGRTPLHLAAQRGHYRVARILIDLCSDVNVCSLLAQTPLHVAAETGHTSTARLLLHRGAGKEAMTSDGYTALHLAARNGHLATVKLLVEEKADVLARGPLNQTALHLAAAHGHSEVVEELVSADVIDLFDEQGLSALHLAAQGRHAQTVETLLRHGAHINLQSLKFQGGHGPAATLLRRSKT
The data set is described as follows: Binding affinity to RIPK4 (unknown origin) at 10 uM relative to control.

For data set [7], the target named is Serine/threonine-protein kinase B-raf (Homo sapiens) (UniProt P15056). The data set can be described thus: Binding affinity to BRAF (unknown origin) at 10 uM relative to control.
The subject of data set [8] is Serine/threonine-protein kinase B-raf (Homo sapiens), P15056 [V600E]. The data set is described as follows: Binding affinity to BRAF V600E mutant (unknown origin) at 10 uM relative to control.
A short description of data set [9]: Growth inhibition of human Jurkat T cells at 10 uM after 48 hrs by WST1 assay. It is filed as cell-based. In a few lines: (§1)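 Jurkat T cells were seeded at 5.10⁴ cells per well and exposed to serial compound dilutions for 48 h at 37 °C and 5% CO₂. Part of the medium was removed, WST-1 tetrazolium salt was added, and cells were incubated further. Absorbance was read at 450 nm. Results are % cytotoxicity at each concentration, with CC₅₀ calculated.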

The nature of data set [10]: Cytotoxicity against human Jurkat T cells after 48 hrs by WST1 assay. It is filed as cell-based. In a few lines: as §1
A general note: Formazan colour is commonly taken as a measure of viable cells.

Data set [11] in a line: Immunosuppressive activity in human RPMI1788 cells cocultured with human PBMC assessed as inhibition of [3H]thymidine incorporation incubated for 6 days prior to [3H]thymidine addition measured after 18 hrs by liquid scintillation counting. It is filed as functional, cell-based. The note with it: RPMI-1788. In short, it runs like this:
(§2)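 Effector PBMCs from heparinized healthy-donor blood were isolated over Lymphoprep and held at 1.2 × 10⁶ cells/mL in RPMI-1640 with 10% heat-inactivated FCS. Mitomycin-treated stimulator cells were at 0.45 × 10⁶ cells/mL. Cells were mixed with diluted compound and cultured at 37 °C, 5% CO₂. (methyl-³H)thymidine was added for the final 18 h, and filter-harvested cpm were counted by scintillation. Compounds were screened at one concentration, then dose-response IC₅₀ was determined. Values are means of two independent experiments.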
A general note: Incorporation of labelled thymidine or its analogues reports DNA synthesis.

Data set [12] in a line: Immunosuppressive activity in human RPMI1788 cells cocultured with human PBMC assessed as inhibition of [3H]thymidine incorporation at 10 uM incubated for 6 days prior to [3H]thymidine addition measured after 18 hrs by liquid scintillation counting. It is filed as functional. The note with it: RPMI-1788. In a few lines: as §2
In data set [13] the target is Ribosomal protein S6 kinase alpha-6 (Homo sapiens) (UniProt Q9UK32). The data set can be described thus: Binding affinity to RSK4 (unknown origin) at 10 uM relative to control.

A value given as a limit tells only on which side of the number the result lay.

Chain of Serine/threonine-protein kinase B-raf (Homo sapiens), P15056 [V600E] (P15056 whole entry V600E): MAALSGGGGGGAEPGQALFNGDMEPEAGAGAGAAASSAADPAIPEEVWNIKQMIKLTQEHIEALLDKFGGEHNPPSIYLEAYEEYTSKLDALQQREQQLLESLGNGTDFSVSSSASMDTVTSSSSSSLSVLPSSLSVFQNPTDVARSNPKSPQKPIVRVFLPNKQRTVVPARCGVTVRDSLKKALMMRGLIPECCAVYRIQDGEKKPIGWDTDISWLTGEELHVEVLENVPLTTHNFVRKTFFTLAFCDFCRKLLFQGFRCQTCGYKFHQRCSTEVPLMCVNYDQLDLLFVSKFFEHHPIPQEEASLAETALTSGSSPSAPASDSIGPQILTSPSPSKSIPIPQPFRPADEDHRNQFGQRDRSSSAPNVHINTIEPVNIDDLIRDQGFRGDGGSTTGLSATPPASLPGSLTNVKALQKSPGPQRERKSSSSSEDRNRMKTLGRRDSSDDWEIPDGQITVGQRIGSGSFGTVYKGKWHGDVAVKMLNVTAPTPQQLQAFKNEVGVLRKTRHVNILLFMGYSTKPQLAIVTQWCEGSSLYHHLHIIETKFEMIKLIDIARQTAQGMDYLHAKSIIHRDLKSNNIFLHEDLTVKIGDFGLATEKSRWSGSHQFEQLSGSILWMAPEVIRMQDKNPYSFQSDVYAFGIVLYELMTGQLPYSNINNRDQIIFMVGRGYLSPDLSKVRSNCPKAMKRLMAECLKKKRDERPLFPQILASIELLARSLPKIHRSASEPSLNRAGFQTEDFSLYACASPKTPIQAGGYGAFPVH
Chain of Tyrosine-protein kinase JAK1 (Homo sapiens) (P23458 whole entry): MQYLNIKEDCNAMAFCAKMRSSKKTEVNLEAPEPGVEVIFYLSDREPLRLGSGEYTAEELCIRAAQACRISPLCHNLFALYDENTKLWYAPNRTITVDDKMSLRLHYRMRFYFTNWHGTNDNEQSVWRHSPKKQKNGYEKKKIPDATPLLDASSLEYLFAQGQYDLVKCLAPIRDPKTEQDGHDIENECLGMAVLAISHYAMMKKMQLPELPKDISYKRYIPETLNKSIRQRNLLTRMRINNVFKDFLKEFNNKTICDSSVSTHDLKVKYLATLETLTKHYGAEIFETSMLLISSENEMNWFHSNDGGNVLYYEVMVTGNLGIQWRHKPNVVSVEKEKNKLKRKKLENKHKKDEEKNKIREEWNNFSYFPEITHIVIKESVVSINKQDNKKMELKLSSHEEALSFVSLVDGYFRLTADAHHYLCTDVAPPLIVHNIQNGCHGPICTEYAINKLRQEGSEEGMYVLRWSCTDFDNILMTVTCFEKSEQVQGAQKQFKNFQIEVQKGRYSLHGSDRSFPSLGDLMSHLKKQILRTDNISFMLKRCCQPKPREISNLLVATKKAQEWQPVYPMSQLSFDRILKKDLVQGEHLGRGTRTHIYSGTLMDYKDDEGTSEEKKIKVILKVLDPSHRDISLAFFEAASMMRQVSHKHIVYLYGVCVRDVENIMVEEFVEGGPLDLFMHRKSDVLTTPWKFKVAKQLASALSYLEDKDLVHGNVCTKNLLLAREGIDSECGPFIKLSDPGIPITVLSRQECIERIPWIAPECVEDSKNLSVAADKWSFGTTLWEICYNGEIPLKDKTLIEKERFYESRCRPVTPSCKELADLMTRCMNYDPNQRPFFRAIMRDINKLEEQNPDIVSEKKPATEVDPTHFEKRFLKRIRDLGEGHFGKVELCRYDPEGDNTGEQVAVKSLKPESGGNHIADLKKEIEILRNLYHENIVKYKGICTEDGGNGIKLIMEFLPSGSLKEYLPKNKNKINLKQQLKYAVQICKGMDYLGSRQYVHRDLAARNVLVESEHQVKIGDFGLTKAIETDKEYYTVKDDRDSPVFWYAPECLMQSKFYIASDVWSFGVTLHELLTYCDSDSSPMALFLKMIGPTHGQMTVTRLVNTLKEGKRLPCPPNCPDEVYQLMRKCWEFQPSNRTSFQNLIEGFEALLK
Chain of Ribosomal protein S6 kinase alpha-6 (Homo sapiens) (Q9UK32 whole entry): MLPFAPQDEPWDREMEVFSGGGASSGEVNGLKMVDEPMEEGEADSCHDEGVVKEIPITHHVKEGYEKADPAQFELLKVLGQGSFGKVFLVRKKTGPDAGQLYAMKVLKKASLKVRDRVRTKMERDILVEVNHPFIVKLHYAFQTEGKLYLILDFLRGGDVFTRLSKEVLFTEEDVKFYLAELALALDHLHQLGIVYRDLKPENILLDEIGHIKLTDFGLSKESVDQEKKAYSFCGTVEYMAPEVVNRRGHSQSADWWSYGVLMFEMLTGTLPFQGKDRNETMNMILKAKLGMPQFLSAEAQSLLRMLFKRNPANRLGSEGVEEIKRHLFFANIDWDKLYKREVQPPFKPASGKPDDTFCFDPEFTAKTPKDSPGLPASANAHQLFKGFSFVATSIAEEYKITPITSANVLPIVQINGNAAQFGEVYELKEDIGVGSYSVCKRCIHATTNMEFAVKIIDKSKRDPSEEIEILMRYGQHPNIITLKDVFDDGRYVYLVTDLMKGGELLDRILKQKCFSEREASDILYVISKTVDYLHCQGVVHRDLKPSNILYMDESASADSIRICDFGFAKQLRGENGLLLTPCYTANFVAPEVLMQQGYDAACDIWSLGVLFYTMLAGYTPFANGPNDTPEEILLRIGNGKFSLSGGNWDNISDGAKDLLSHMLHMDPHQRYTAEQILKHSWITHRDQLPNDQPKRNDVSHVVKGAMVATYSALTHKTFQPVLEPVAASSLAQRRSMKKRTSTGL
Chain of Serine/threonine-protein kinase 10 (Homo sapiens) (O94804 whole entry, looked up): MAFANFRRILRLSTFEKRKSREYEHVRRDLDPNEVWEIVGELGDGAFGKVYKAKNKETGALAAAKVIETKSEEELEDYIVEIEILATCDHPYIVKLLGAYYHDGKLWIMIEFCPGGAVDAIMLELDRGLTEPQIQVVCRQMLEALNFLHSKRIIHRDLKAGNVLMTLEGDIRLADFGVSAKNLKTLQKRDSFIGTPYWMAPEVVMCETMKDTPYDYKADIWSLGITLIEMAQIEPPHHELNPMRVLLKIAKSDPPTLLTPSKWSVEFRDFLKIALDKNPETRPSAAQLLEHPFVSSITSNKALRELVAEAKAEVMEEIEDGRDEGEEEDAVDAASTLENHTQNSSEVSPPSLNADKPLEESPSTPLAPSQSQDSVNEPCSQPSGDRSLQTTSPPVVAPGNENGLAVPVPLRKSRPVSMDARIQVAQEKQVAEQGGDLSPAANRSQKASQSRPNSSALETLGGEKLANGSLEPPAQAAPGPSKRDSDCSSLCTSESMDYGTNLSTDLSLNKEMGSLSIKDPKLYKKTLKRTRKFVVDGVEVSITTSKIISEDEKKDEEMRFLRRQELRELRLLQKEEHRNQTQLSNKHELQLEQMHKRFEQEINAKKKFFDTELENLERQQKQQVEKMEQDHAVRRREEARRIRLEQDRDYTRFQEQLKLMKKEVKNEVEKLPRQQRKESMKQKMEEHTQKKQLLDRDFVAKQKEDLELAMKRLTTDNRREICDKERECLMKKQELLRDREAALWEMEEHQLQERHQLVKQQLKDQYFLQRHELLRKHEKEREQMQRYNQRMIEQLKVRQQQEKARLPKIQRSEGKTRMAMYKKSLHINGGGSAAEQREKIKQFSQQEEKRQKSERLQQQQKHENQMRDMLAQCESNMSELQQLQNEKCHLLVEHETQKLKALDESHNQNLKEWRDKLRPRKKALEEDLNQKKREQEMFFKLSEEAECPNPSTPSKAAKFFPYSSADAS
Chain of Serine/threonine-protein kinase B-raf (Homo sapiens) (P15056 whole entry): as the sequence (P15056 whole entry V600E) above, with E600V counted along it

In the case of `COc1ccc(-c2nc(SCc3ccccc3)nc(N3CCOCC3)c2C#N)cc1`, the inhibition in data set [1] was found to be 10%. Besides, the Activity in [2] was determined as 48%; in data set [3] it was 44%; in data set [4], 39%; in [5], 45%; in [6] it was 43%; in data set [7], 34%. For the same compound, the Activity in data set [8] came to 28%; in [13], 35%. For the same compound, the inhibition at 48 h, 10 µM in data set [9] was 10%. The same compound registered a CC50 at 48 h in [10] of over 10 µM. Besides, the IC50 in data set [11] worked out at 1.6 µM. Besides, in data set [12], the inhibition at 10 µM came out at 90%.
As to `Cc1ccc(Nc2nc(-c3ccccc3)c(C#N)c(N3CCCCC3)n2)cc1`, the inhibition at 48 h, 10 µM in data set [9] is 10%. Also, in [10], the CC50 at 48 h is over 10 µM. Further, the IC50 in data set [11] was determined as 4.3 µM. Further, the inhibition at 10 µM in [12] was determined as 88%.
Taken in the same sequence, the figures for `COc1ccc(-c2nc(SCc3ccccc3)nc(N3CCC(C(N)=O)CC3)c2C#N)cc1` were 12%, over 10 µM, 4.9 µM and 73%.
Taken in the same sequence, the figures for `CCCCCCSc1nc(-c2ccc(OC)cc2)c(C#N)c(N2CCOCC2)n1` were 13%, over 10 µM, 5.3 µM and 69%.
